In ChEMBL document CHEMBL4387722:

Key:
[1] = molecular target: HSP60/HSP10 (Homo sapiens, UniProt P10809); experiment: Inhibition of human HSP60 expressed in Escherichia coli Rosetta 2(DE3)/human HSP10 expressed in Escherichia coli Rosetta 2(DE3) pLysS cells assessed as reduction in HSP60/HSP10-mediated denatured pig heart mitochondrial MDH refolding by measuring MDH enzyme activity using sodium mesoxalate as substrate after 40 to 60 mins by spectrometric analysis
[2] = tested on: Mycobacterium tuberculosis; experiment: Antitubercular activity against Mycobacterium tuberculosis H37Rv after 5 days; format: functional, organism-based; details: 120 h
[3] = molecular target: T1, Tyrosine-protein phosphatase non-receptor type 2 (Homo sapiens, UniProt P17706); experiment: Inhibition of human PTPN2 expressed in Escherichia coli Rosetta 2 (DE3) using pNPP as substrate after 45 mins by spectrophotometric method
T1 sequence (P17706 whole entry): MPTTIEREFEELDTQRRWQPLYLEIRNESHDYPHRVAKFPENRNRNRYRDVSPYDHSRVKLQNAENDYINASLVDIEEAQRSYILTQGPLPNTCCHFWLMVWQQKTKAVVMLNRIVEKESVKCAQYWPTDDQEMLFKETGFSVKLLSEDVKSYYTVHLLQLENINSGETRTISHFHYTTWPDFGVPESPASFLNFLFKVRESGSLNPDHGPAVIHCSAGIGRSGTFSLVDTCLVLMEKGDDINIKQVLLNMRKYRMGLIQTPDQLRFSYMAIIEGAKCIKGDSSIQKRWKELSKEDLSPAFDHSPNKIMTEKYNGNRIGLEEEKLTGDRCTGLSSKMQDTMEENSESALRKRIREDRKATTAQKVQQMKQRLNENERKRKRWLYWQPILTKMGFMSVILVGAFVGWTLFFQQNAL

[4] = molecular target: T2, E. coli GroEL/ES (Escherichia coli, UniProt P0A6F5); experiment: Inhibition of Escherichia coli GroEL expressed in Escherichia coli DH5alpha/Escherichia coli GroES expressed in Escherichia coli BL21 (DE3) assessed as reduction in GroEL/GroES-mediated denatured rhodanese refolding by measuring rhodanese enzyme activity after 45 mins by Fe(SCN)3 dye based spectrometric analysis
[5] = molecular target: T3, Malate dehydrogenase, mitochondrial (Sus scrofa, UniProt P00346); experiment: Inhibition of refolded pig heart mitochondrial MDH preincubated with Escherichia coli GroEL/GroES for 45 mins using sodium mesoxalate as substrate followed by compound addition and measured after 20 to 30 mins by spectrometric analysis
T3 sequence (P00346 whole entry): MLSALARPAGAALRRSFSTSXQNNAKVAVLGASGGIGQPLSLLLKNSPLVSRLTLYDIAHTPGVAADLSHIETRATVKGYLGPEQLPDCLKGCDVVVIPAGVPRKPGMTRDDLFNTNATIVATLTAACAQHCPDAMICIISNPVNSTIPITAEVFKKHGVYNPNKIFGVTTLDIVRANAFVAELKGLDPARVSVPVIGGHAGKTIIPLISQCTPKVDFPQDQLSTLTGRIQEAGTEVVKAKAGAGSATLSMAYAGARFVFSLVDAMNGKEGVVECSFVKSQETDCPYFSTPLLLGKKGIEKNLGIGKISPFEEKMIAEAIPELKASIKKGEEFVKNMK

[6] = tested on: Mycobacterium tuberculosis; experiment: Antitubercular activity against Mycobacterium tuberculosis H37Rv after 5 days at 200 uM relative to control; format: functional; details: 120 h
How it was run: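 M. tuberculosis grown in liquid culture with compound at a fixed 200 μM for 5 days. Growth inhibition expressed as percent of control.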

[7] = molecular target: T4, Phosphotyrosine protein phosphatase (Mycobacterium tuberculosis, UniProt A0A045ISB3); experiment: Inhibition of Mycobacterium tuberculosis His-tagged PtpB expressed in Escherichia coli Rosetta 2 (DE3) using pNPP as substrate after 30 mins by spectrophotometric method
T4 sequence (A0A045ISB3 whole entry): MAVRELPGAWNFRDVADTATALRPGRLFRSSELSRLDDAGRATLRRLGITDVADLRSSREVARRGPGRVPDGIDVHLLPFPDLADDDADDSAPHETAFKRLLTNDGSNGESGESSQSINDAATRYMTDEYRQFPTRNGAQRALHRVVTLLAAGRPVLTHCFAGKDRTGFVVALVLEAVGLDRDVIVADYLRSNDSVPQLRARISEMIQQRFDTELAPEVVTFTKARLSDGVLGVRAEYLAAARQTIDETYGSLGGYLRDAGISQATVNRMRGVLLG

[8] = Cytotoxicity against human THLE3 cells assessed as reduction in cell viability after 48 hrs by Alamar blue assay; format: cell-based
How it was run: (§1)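 Alamar Blue viability read-out. Human liver (THLE-3) and kidney (HEK 293) cells incubated with compound for 48 h. Tested in dose-response to derive CC50.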

[9] = Inhibition of refolded rhodanese (unknown origin) preincubated with Escherichia coli GroEL/GroES for 60 mins by measuring rhodanese enzyme activity followed by compound addition by Fe(SCN)3 dye based spectrometric analysis; parameters: species or system Homo sapiens
[10] = Cytotoxicity against human HEK293 cells assessed as reduction in cell viability after 48 hrs by Alamar blue assay; format: cell-based; how it was run: as §1
[11] = molecular target: T5, Tyrosine-protein phosphatase non-receptor type 1 (Homo sapiens, UniProt P18031); experiment: Inhibition of human PTPN1 expressed in Escherichia coli Rosetta 2 (DE3) using pNPP as substrate after 45 mins by spectrophotometric method
T5 sequence (P18031 whole entry): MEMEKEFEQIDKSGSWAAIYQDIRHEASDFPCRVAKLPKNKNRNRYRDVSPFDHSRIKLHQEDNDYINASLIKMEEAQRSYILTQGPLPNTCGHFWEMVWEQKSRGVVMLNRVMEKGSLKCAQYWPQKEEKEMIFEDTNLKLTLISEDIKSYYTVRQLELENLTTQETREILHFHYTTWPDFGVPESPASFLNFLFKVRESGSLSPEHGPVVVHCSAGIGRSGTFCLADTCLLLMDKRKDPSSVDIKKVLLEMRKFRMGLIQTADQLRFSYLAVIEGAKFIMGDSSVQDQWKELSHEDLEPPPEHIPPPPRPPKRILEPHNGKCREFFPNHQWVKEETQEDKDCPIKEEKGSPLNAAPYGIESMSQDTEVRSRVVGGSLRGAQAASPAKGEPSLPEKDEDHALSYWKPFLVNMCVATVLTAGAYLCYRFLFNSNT

[12] = molecular target: T2, E. coli GroEL/ES; experiment: Inhibition of Escherichia coli GroEL expressed in Escherichia coliDH5alpha/Escherichia coli GroES expressed in Escherichia coli BL21 (DE3) assessed as reduction in GroEL/GroES-mediated denatured pig heart mitochondrial MDH refolding by measuring MDH enzyme activity using sodium mesoxalate as substrate after 20 to 40 mins by spectrometric analysis
[13] = molecular target: T6, Tyrosine-protein phosphatase non-receptor type 5 (Homo sapiens, UniProt P54829); experiment: Inhibition of human PTPN5 expressed in Escherichia coli Rosetta 2 (DE3) using pNPP as substrate after 45 mins by spectrophotometric method
T6 sequence (P54829 whole entry): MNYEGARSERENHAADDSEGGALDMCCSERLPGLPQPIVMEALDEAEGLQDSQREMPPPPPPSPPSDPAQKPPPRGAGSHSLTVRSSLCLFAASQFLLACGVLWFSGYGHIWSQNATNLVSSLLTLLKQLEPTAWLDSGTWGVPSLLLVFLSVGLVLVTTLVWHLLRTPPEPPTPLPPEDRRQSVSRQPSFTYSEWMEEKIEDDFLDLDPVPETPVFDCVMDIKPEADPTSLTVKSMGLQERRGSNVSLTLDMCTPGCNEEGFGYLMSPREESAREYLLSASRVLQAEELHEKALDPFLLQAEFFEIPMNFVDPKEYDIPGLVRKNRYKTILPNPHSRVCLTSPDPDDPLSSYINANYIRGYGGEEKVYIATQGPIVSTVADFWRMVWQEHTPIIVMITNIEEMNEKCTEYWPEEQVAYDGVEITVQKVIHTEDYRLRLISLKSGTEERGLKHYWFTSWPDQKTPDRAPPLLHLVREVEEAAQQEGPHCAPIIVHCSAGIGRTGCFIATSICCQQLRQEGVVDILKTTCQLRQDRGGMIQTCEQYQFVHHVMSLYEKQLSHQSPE

Sequence of HSP60/HSP10 (P10809 whole entry): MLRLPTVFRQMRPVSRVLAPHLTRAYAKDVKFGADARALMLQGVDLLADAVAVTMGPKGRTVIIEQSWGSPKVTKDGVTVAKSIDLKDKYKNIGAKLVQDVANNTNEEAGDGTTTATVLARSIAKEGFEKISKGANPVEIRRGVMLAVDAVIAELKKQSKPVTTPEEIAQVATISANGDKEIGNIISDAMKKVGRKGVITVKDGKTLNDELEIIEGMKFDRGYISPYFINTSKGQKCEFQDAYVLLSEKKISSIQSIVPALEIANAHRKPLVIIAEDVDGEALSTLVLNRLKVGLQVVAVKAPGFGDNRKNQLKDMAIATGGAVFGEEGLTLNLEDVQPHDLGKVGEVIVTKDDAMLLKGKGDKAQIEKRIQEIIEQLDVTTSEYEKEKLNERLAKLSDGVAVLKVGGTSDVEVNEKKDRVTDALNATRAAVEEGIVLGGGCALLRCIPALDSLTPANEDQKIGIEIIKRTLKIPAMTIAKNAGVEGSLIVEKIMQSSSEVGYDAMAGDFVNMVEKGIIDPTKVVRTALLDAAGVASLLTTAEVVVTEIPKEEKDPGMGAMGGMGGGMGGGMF
Sequence of HSP60/HSP10 (P61604 whole entry, further chain): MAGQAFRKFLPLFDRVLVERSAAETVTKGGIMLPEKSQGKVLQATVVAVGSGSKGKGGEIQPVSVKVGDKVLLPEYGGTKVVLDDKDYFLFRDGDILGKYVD
T2 sequence (P0A6F5 whole entry, looked up): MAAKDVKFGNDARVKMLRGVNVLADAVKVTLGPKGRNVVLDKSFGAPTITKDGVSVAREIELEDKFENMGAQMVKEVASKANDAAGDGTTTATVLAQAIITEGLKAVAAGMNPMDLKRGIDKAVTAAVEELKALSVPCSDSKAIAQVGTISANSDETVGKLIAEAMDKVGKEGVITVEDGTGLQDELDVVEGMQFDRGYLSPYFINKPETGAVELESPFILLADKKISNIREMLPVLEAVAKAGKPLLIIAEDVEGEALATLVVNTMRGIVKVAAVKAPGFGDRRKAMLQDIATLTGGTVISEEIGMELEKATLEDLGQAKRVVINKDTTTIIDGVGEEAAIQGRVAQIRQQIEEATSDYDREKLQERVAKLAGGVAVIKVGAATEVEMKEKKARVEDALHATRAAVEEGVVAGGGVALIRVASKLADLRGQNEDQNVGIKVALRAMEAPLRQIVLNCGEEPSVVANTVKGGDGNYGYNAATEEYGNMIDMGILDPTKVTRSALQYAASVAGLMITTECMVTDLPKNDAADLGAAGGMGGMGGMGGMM

Row | SMILES | IC50 [1] | EC50 [2] | IC50 [3] | IC50 [4] | IC50 [5] | inhibition at 200 µM [6] | IC50 [7] | CC50 at 48 h [8] | IC50 [9] | CC50 at 48 h [10] | IC50 [11] | IC50 [12] | IC50 [13]
1 | O=S(=O)(Nc1ccc(-c2nc3ccccc3o2)cc1)c1cccc(C(F)(F)F)c1 | 57 µM | > 200 µM | 48 µM | 170 µM | > 63 µM | 50% | 49 µM | 82 µM | > 100 µM | > 100 µM | 44 µM | 53 µM | 40 µM
2 | O=S(=O)(Nc1ccc(-c2nc3ccccc3o2)cc1)c1ccccc1C(F)(F)F | 74 µM | > 200 µM | 61 µM | 166 µM | > 63 µM | 58% | 58 µM | 91 µM | > 100 µM | > 100 µM | 44 µM | 75 µM | 53 µM
3 | O=S(=O)(Nc1ccc(-c2nc3ccccc3o2)cc1)c1cccs1 | 63 µM | > 200 µM | > 100 µM | 239 µM | > 63 µM | 68% | 48 µM | 98 µM | > 100 µM | > 100 µM | > 100 µM | > 100 µM | 93 µM
4 | O=S(=O)(Nc1ccc(-c2nc3ccccc3o2)cc1)c1ccccc1 | > 100 µM | 179 µM | 66 µM | 217 µM | > 63 µM | 71% | 80 µM | 96 µM | > 100 µM | > 100 µM | 65 µM | 94 µM | 51 µM
5 | CCc1ccc(S(=O)(=O)Nc2ccc3oc(-c4ccccc4)nc3c2)cc1 | > 100 µM | 148 µM | 55 µM | 237 µM | > 63 µM | 87% | 67 µM | 63 µM | > 100 µM | 81 µM | 57 µM | > 100 µM | 42 µM
6 | Cc1ccccc1S(=O)(=O)Nc1ccc(-c2nc3ccccc3o2)cc1 | 85 µM | 176 µM | 50 µM | 111 µM | > 63 µM | 58% | 38 µM | 86 µM | > 100 µM | > 100 µM | 52 µM | 76 µM | 32 µM
7 | Cc1ccc(S(=O)(=O)Nc2ccc3oc(-c4ccccc4)nc3c2)cc1 | > 100 µM | 172 µM | 49 µM | 157 µM | > 63 µM | 87% | 68 µM | 53 µM | > 100 µM | 75 µM | 48 µM | > 100 µM | 39 µM
8 | O=S(=O)(Nc1ccc(-c2nc3ccccc3o2)cc1)c1ccc(F)c(C(F)(F)F)c1 | 28 µM | > 200 µM | 36 µM | 112 µM | > 63 µM | 77% | 36 µM | 72 µM | > 100 µM | 82 µM | 40 µM | 34 µM | 43 µM
9 | O=S(=O)(Nc1ccc(-c2nc3ccccc3o2)cc1)c1ccc(F)cc1 | 73 µM | 144 µM | 76 µM | 224 µM | > 63 µM | 83% | 64 µM | 77 µM | > 100 µM | > 100 µM | 68 µM | 93 µM | 59 µM
